# Compound activity from PubChem BioAssay.
# T cruzi growth-1: T. cruzi intracellular proliferation inhibitors, primary screen, cell-based, beta-gal Tulahuen parasites, NIH3T3 host, luminescence | T. cruzi beta-gal in NIH3T3, GalScreen luminescence, 90 h | inhibition, % at 8.34 µM | actives 5.9% (n = 77,000) | AID 624255, 2012;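 active = mean inhibition above about 93%, with at least 55% of replicates each passing it, limit read from the data, passing the limit was not always enough; inconclusive = only one of those two conditions holds; inactive = neither condition holds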
# IDH1 R132H inh: inhibitors of IDH1 R132H reductase, primary screen, biochemical, plate reader, single point. diaphorase/resazurin fluorescence, 60 min. inhibition, % at 10 µM. actives 0.18% (n = 70,000); in the data active = inhibition above about 34%; inconclusive = no clear call, values can overlap the other calls; inactive = below about 11%
# Target sequence (O75874 whole entry R132H): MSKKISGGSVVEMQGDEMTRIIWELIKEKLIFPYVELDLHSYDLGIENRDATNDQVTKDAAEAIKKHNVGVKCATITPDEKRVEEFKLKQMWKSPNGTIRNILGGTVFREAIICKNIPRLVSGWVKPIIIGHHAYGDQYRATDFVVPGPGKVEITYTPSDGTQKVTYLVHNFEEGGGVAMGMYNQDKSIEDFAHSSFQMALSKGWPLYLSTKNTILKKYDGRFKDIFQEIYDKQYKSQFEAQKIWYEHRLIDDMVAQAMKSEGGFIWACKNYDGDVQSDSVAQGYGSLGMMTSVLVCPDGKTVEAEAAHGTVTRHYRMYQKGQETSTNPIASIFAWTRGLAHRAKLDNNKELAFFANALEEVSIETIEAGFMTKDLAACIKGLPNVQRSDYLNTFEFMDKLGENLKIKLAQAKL
# Pf Dd2 inh: P. falciparum Dd2 growth inhibitors, primary screen, SYBR Green fluorescence, single dose replicates. 72 h; stronger effect = lower value. activity change, % at 10 µM. actives 2.3% (n = 94,000). AID 1159554, 2015; in the data active = activity change below about -80%; inconclusive = no clear call, values can overlap the other calls
# KDM4C inh: inhibitors of GASC-1 (KDM4C) histone demethylase, primary screen, biochemical, single concentration HTS. GST-KDM4C 2-372, H3K9me3 peptide, LANCE TR-FRET. Lysine-specific demethylase 4C (Homo sapiens), Q9H3R0. inhibition, % at 12.5 µM. actives 0.15% (n = 96,000);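 active = mean replicate inhibition above about 25%, with at least 55% of replicates also reaching it, limit read from the data, passing the limit was not always enough; inconclusive = only one of those two conditions met; inactive = neither condition met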
#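 Test system – GST-tagged GASC-1 (JMJD2C) catalytic fragment, aa 2-372 · Medium – HEPES buffer, pH 7.5, plus ascorbate · Reagent – H3K9me3 peptide with Fe(II)/2OG · Compound – one test concentration per compound · Timing – 30 min reaction, 60 min detection, RT · Technique – TR-FRET with Eu antibody and ULight streptavidin, EDTA stop · Read-out basis – inhibition from TR-FRET ratio decrease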
# T cruzi growth-2: T. cruzi intracellular proliferation inhibitors, confirmation, cell-based, NIH3T3 host, beta-gal parasite, luminescence, cherry-pick | T. cruzi beta-gal in NIH3T3, GalScreen luminescence, 90 h | shares compounds with T cruzi growth-1 | AID 651739, 2012 | actives 72% (n = 5,600) | inhibition, % at 8.35 µM;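 active = mean replicate inhibition above about 95% and at least 55% of replicates individually reaching it, limit read from the data; inconclusive = only one of the two criteria is met; inactive = neither criterion is met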
# T cruzi growth-3: inhibitors of intracellular T. cruzi replication, confirmation, NIH3T3 host cells, beta-gal parasites, cherry-pick, set 2; shares compounds with T cruzi growth-1; T. cruzi beta-gal in NIH3T3, GalScreen luminescence, 90 h; inhibition, % at 2.09 µM; actives 21% (n = 5,600);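 active = mean inhibition above about 95%, with at least 55% of replicates also reaching it, limit read from the data; inconclusive = meets just one of the two conditions; inactive = meets neither condition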
# 3T3 cytotox: cytotoxicity in mouse NIH/3T3 fibroblasts, confirmation, cytotoxicity control for T. cruzi proliferation inhibitor project, cell-based, cherry-pick, single point; NIH/3T3 viability, CellTiter-Glo ATP luminescence, 90 h; actives 14% (n = 5,600); cytotoxicity (signal decrease), % at 8.35 µM; AID 651742, 2012; shares compounds with T cruzi growth-1;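 active = mean signal decrease across replicates above about 35% based on untreated-well scatter, with enough replicates individually passing, limit read from the data; inconclusive = no rule stated though some were filed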
# NIH3T3 tox 2: NIH/3T3 fibroblast cytotoxicity, confirmation, cytotoxicity control, cell-based, cherry-pick, single point, set 2; shares compounds with T cruzi growth-1; NIH/3T3 viability, CellTiter-Glo ATP luminescence, 90 h; actives 56% (n = 5,600); AID 651744, 2012; inhibition, % at 24.9 µM;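 active = mean loss of cell viability signal at or above a set limit, and enough replicates individually reaching it; inconclusive = meets only the mean limit or only the replicate share; inactive = meets neither condition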
# A number is an active result; – = inactive; ? = inconclusive; · = not tested or not shown. This is a sample that favours compounds with a hit; in the whole collection about 5.9% have one here.
SMILES,T cruzi growth-1,IDH1 R132H inh,Pf Dd2 inh,KDM4C inh,T cruzi growth-2,T cruzi growth-3,3T3 cytotox,NIH3T3 tox 2
Cc1ccccc1-c1ccc([C@@H]2[C@@H](CO)N3CCCCN(S(=O)(=O)c4ccc(F)cc4)C[C@@H]23)cc1,108,·,–,–,109,–,–,81
O=C1C(=O)N(CCCN2CCOCC2)C(c2cccnc2)C1C(=O)c1cc2ccccc2o1 (stereo not given),·,–,·,·,·,·,·,·
C[C@H](O)C#Cc1ccc2c(c1)O[C@@H](CN(C)Cc1ccccn1)[C@H](C)CN([C@@H](C)CO)S2(=O)=O,–,·,–,–,·,·,·,·
C[C@H]1CN([C@@H](C)CO)C(=O)c2cc(NC(=O)Nc3cccc4ccccc34)ccc2O[C@H]1CN(C)Cc1ccc(-c2ccccc2)cc1,–,–,–,–,·,·,·,·
O=C(Nc1cc(F)ccc1F)N1CCCCN2[C@H](CO)[C@H](c3ccc(-c4ccncc4)cc3)[C@@H]2C1,–,·,–,–,·,·,·,·
C[C@H]1CCCCO[C@H](CN(C)Cc2ccccc2)[C@@H](C)CN([C@@H](C)CO)C(=O)c2cc(NC(=O)Nc3cccc4ccccc34)ccc2O1,·,·,–,–,·,·,·,·
N#Cc1cccc(-c2ccc(C3[C@@H]4CN(C(=O)c5ccncc5)C[C@H]3N4)cc2)c1 (stereo not given in full),·,·,–,–,·,·,·,·
COc1ccc(NC(=O)C(C)Oc2ccccc2C)c([N+](=O)[O-])c1 (stereo not given),·,–,·,·,·,·,·,·
COc1ccc(C#Cc2ccc([C@H]3[C@@H](CO)N4CCCCN(C(=O)Nc5cccc(F)c5)C[C@@H]34)cc2)cc1,112,·,–,–,101,109,–,–
CC(C)CC#Cc1ccc2c(c1)O[C@@H](CN(C)Cc1cccnc1)[C@@H](C)CN([C@@H](C)CO)S2(=O)=O,107.6,–,·,–,108.3,–,–,107.0
Cc1cccc(OC(=O)C(Cc2ccccc2)N2C(=O)C3C4CCC(C4)C3C2=O)c1C (stereo not given),·,–,·,·,·,·,·,·
C=C1c2c(Cl)ccc(O)c2C(=O)C2C(=O)[C@]3(O)C(=O)C(C(N)=O)C(=O)[C@@H](N(C)C)[C@@H]3[C@@H](O)C12 (stereo not given in full),·,–,·,·,·,·,·,·
COc1cccc(-c2ccc3c(c2)O[C@@H](CN(C)C(=O)C2CC2)[C@@H](C)CN([C@H](C)CO)S3(=O)=O)c1,105,·,–,–,–,–,–,63
CCCn1c(=O)cc(N)n(-c2ccc(Cl)cc2)c1=O,·,–,·,·,·,·,·,·
Cc1ccc(NC(=O)C(C)n2cc([N+](=O)[O-])cn2)cc1C (stereo not given),·,–,·,·,·,·,·,·
COc1cccc(C#Cc2ccc3c(c2)O[C@H](CN(C)C(C)=O)[C@H](C)CN([C@H](C)CO)S3(=O)=O)c1,–,–,–,–,·,·,·,·
C[C@@H]1CN([C@@H](C)CO)S(=O)(=O)c2ccc(-c3cncnc3)cc2O[C@H]1CN(C)Cc1ccncc1,–,–,–,–,·,·,·,·
O=C(C1CC1)N1CC[C@@H]2[C@H](CO)Nc3ccc(-c4cccc(F)c4)cc3[C@@H]21,116,·,–,–,104,–,–,–
CN(C)CC#Cc1ccc([C@H]2[C@H](CO)N3CCCCN(C(=O)Nc4cc(F)ccc4F)C[C@@H]23)cc1,104.9,·,–,–,99.0,–,–,57.6
N#Cc1cccc(-c2ccc(C3[C@@H]4CN(S(=O)(=O)Cc5ccccc5)C[C@H]3N4)cc2)c1 (stereo not given in full),·,·,–,–,·,·,·,·
CC=Cc1ccc2n(c1=O)C[C@@H]1[C@@H](CO)[C@H](C(=O)Nc3ccc(-c4ccccc4)cc3)N(CCC)[C@H]21 (mixture of isomers),103,·,–,–,100,–,–,106
C[C@H](CO)N1C[C@H](C)[C@H](CN(C)S(=O)(=O)c2cccs2)OCCCC[C@H](C)Oc2ccc(NS(=O)(=O)c3ccc(Cl)cc3)cc2C1=O,104.3,–,–,–,102.0,–,–,–
O=C(Cc1ccncc1)N1CC[C@@H]2[C@H]1c1cc(-c3cccc(F)c3)ccc1N[C@@H]2CO,118,·,–,–,107,–,–,–
C[C@@H]1CN([C@@H](C)CO)C(=O)c2cccc(N(C)C)c2O[C@@H]1CN(C)Cc1ccc(C(=O)Nc2ccccc2N)cc1,113,·,-82,·,104,–,–,73
CS(=O)(=O)N(CC(=O)Nc1cccc2ccccc12)c1ccc(I)cc1,·,–,·,·,·,·,·,·
SMILES,T cruzi growth-1,IDH1 R132H inh,Pf Dd2 inh,KDM4C inh,T cruzi growth-2,T cruzi growth-3,3T3 cytotox,NIH3T3 tox 2
C[C@H]1CN([C@@H](C)CO)C(=O)Cc2cc(NC(=O)Cc3ccccc3)ccc2O[C@@H]1CN(C)Cc1ccc2c(c1)OCO2,102.5,–,–,–,108.1,–,–,–
C[C@H](CO)N1C[C@H](C)[C@@H](CN(C)Cc2ccccc2)Oc2cc(C3=CCCC3)ccc2S1(=O)=O,–,–,–,–,·,·,·,·
Cc1cccc(C)c1Nc1c(-c2ccsc2)nc2sccn12,·,–,·,·,·,·,·,·
COc1cccc(-c2ccc3n(c2=O)C[C@@H]2[C@@H](CO)[C@H](C(=O)N(C)C)N(CC4CC4)[C@H]32)c1,104,·,–,–,107,–,–,?
C[C@@H]1CN([C@@H](C)CO)S(=O)(=O)c2ccc(-c3ccncc3)cc2O[C@@H]1CN(C)C(=O)c1ccc2c(c1)OCO2,–,–,–,–,·,·,·,·
Cc1ccccc1S(=O)(=O)N1CC[C@@H]2[C@H](CO)Nc3ccc(-c4ccccc4F)cc3[C@@H]21,109.8,·,–,–,97.4,–,–,105.6
C/C=C/c1ccc([C@@H]2[C@H](CO)N3CCCCN(C(=O)Nc4ccc(OC)cc4)C[C@@H]23)cc1,–,·,–,–,·,·,·,·
CCOc1ccc(C(=O)c2oc3ccccc3c2NC(=O)c2cc(OC)c(OC)c(OC)c2)cc1,·,–,·,·,·,·,·,·
CO[C@H]1CN(C)C(=O)c2ccc(NC(=O)C3CC3)cc2OC[C@@H](C)N(C(=O)c2cccnc2)C[C@@H]1C,109,–,–,–,–,–,–,–
C[C@@H]1CN([C@H](C)CO)C(=O)c2cc(NC(=O)CCC(F)(F)F)ccc2O[C@@H](C)CCCCO[C@H]1CN(C)C(=O)Nc1ccc(F)cc1,–,–,–,–,·,·,·,·
CC(C)NC(=O)N1CCCCN2[C@H](C1)[C@@H](c1ccc(C#Cc3ccccc3F)cc1)[C@@H]2CO,–,·,–,–,·,·,·,·
COC(=O)c1cc(O)cc(O)c1C(=O)c1c(O)c(Cl)c(C)c(Cl)c1OC,·,–,·,·,·,·,·,·
CCCC(=O)Nc1ccc2c(c1)C(=O)N(C)C[C@H](OC)[C@@H](C)CN(C(=O)CC)[C@@H](C)CO2,–,–,·,–,·,·,·,·
C[C@H](CO)N1C[C@H](C)[C@H](CN(C)S(=O)(=O)c2cccs2)Oc2ccc(NC(=O)Nc3ccc(C(F)(F)F)cc3)cc2C1=O,115,·,–,–,103,–,–,100
